The test system of assay [1] is Staphylococcus aureus. As to the kind of experiment: Antimicrobial activity against tetracycline/methicillin-resistant Staphylococcus aureus XU212 after 18 hrs by MTT based broth dilution assay. Conditions: XU212, 18 h. The assay is classed as functional. An outline of the steps: (§1)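 Strains grown 24 h at 37 °C on nutrient agar. Inoculum of 5 × 10^5 CFU set in 0.9% saline against a 0.5 McFarland standard. Compounds serially diluted 0.5–256 μg/mL in Mueller–Hinton broth, inoculated and incubated 18 h at 37 °C; DMSO control; norfloxacin positive control. MTT (5 mg/mL methanolic) added for 20 min; MIC is the lowest concentration with no growth (no yellow-to-blue change); at least three independent determinations.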
(In general: Broth dilution looks for growth in wells or tubes with falling amounts of substance.)

Assay [2] has as its system Enterococcus faecalis. Description: Antimicrobial activity against Enterococcus faecalis FF11 at 40 ug/disk after 2 days by disc diffusion method. In kind it is functional, organism-based. The essentials: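 Bacterial suspension (1 × 10^5 CFU/mL) spread on Mueller–Hinton agar. Paper disks (8 mm) carried 40 μL of a 1000 μg/mL acetone solution, dried, and were placed on the plate. Incubated 2 days at 37 °C; halo diameter measured; mean ± standard error of three replications; azithromycin positive control.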
On the technique in general: A growth-free zone around the sample is the usual read-out of agar diffusion tests.

Assay [3] concerns Staphylococcus aureus. Description: Antimicrobial activity against […] Staphylococcus aureus SA1199B after 18 hrs by MTT based broth dilution assay. In kind it is functional. An outline of the steps:
as §1

The test system of assay [4] is Staphylococcus aureus. Description: Antimicrobial activity against methicillin-resistant Staphylococcus aureus EMRSA-15 after 18 hrs by MTT based broth dilution assay. The assay is classed as functional. Conditions: EMRSA-15, 18 h. An outline of the steps: as §1
For another assay, the system named is PC-3. Description: Cytotoxicity against human PC3 cells at 100 uM after 72 hrs by SRB assay. The assay is classed as functional, cell-based. An outline of the steps:
(§2)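 SRB assay. Cells kept in DMEM with 10% FBS and 1% penicillin–streptomycin at 37 °C, 5% CO2. Seeded at 5 × 10^4 cells/mL, adapted overnight, then exposed to compounds for 72 h. Cells fixed with 10% TCA (30 min, 4 °C), stained with SRB for 30 min, washed with 1% acetic acid, OD read at 540 nm. Paclitaxel positive control; 0.05% DMSO negative control; triplicate.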

Another assay has as its system Pyricularia oryzae. Description: Antimicrobial activity against Magnaporthe oryzae Triticum pathotype at 40 ug/disk after 5 days by disc diffusion method. The assay is classed as functional, organism-based. An outline of the steps: (§3)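 Fungi pre-grown on 10% V8 agar at 25 °C in the dark. A 4 mm mycelial agar block was centred on a 9 cm PDA plate. Paper disks (8 mm) carried 40 μL of a 1000 μg/mL acetone stock, dried, and were set 4 mm from the block. Plates incubated 5 days at 25 °C in the dark; inhibition zone measured in mm; triplicate.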

Assay [5] relates to Staphylococcus aureus. Description: Antimicrobial activity against […] Staphylococcus aureus ATCC 25923 after 18 hrs by MTT based broth dilution assay. In kind it is functional. The note with it: ATCC 25923, 18 h. An outline of the steps: as §1
A further assay deals with HepG2. Description: Cytotoxicity against human HepG2 cells at 100 uM after 72 hrs by SRB assay. In kind it is functional, cell-based. The essentials: as §2
In general terms: Sulforhodamine B stains cellular protein and so reports cell mass.

The subject of assay [6] is Colletotrichum gloeosporioides. Description: Antimicrobial activity against Colletotrichum gloeosporioides at 40 ug/disk after 5 days by disc diffusion method. The assay is classed as functional, organism-based. An outline of the steps:
as §3

Assay [7] has as its system Enterococcus faecalis. As to the kind of experiment: Antimicrobial activity against Enterococcus faecalis F1B1 assessed as zone of inhibition at 40 ug/disk after 2 days by disc diffusion method. In kind it is functional. Conditions: F1B1, 48 h, read-out: DIZ. The essentials: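 Disk diffusion on Mueller-Hinton agar spread with bacterial suspension (1 × 10^5 CFU/mL). 40 μL of a 1000 μg/mL acetone solution loaded on an 8 mm paper disk and dried before placement. Incubated 2 days at 37 °C, then diameter of the bacteria-free halo measured. Mean ± standard error of three replicates; azithromycin positive control.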

Converted amounts (≈) assume the structure as drawn. The source made the active and inactive calls. The rule behind the calls is not given here.

As a reminder, the MIC is the lowest concentration that inhibits growth of the organism.

In the case of `CC(=O)O[C@@H]1[C@@H](O)C(C)=CC[C@]12[C@H]1[C@H](C)COC(=O)[C@H]1O[C@@]2(C)O`, the MIC in the assay on Staphylococcus aureus [1] came out at 32 µg/mL (≈ 94 µM); against Staphylococcus aureus [3], 16 µg/mL (≈ 47 µM); against Staphylococcus aureus [4], 32 µg/mL (≈ 94 µM); with Staphylococcus aureus [5], 16 µg/mL (≈ 47 µM). The outcome (in the assay on Enterococcus faecalis [2]; with PC-3; with Pyricularia oryzae; in the assay on HepG2; in assay [6]) was inactive.
In the case of `CC(=O)O[C@@H]1C(=O)OC[C@@H](C)[C@@H]1c1ccc(C)c(O)c1O`, the minimal inhibitory concentration (MIC) is 64 µg/mL (≈ 217 µM) in the assay on Staphylococcus aureus [1], 128 µg/mL (≈ 435 µM) in the assay with Staphylococcus aureus [3] and 64 µg/mL (≈ 217 µM) in the assay on Staphylococcus aureus [4]. The outcome (in the assay on Enterococcus faecalis [2]; in the assay on PC-3; in the assay on Pyricularia oryzae; in the assay on HepG2; in assay [6]) was inactive. Besides, the zone of inhibition at 40 µg/disc with Enterococcus faecalis [7] was found to be 9.5 mm.
For the molecule `CC1=CC[C@]2([C@H]3[C@H](C)COC(=O)[C@H]3O[C@@]2(C)O)[C@H](O)C1=O`, the result (with Enterococcus faecalis [2]; in the assay on PC-3; in the assay on Pyricularia oryzae; in the assay on HepG2; in assay [6]) was inactive. The figures for the minimum inhibitory concentration (MIC) with Staphylococcus aureus [3], in the assay with Staphylococcus aureus [4] and in the assay with Staphylococcus aureus [5] were 64 µg/mL (≈ 216 µM), 64 µg/mL (≈ 216 µM) and 32 µg/mL (≈ 108 µM), respectively. For the same molecule, the zone of inhibition at 40 µg/disc in the assay on Enterococcus faecalis [7] is 7.1 mm.
For the molecule `CCn1cc(C(=O)O)c(=O)c2cc(F)c(N3CCNCC3)cc21` [NORFLOXACIN], the minimum inhibitory concentration (MIC) in the assay with Staphylococcus aureus [1] was found to be 32 µg/mL (≈ 100 µM); in the assay with Staphylococcus aureus [3], 64 µg/mL (≈ 200 µM); in the assay on Staphylococcus aureus [4], 32 µg/mL (≈ 100 µM); against Staphylococcus aureus [5], 32 µg/mL (≈ 100 µM).
For the molecule `CC1=CC[C@]2([C@H]3[C@H](C)COC(=O)[C@H]3O[C@@]2(C)O)[C@@H](O)[C@H]1O`, the result (in the assay with Enterococcus faecalis [2]; in the assay on PC-3; in the assay on Pyricularia oryzae; in the assay on HepG2; in assay [6]) was inactive. Besides, the MIC turned out to be 64 µg/mL (≈ 215 µM) against Staphylococcus aureus [3], 64 µg/mL (≈ 215 µM) in the assay with Staphylococcus aureus [4] and 32 µg/mL (≈ 107 µM) against Staphylococcus aureus [5].
Regarding `Cc1ccc([C@H]2[C@H](C)COC(=O)[C@H]2O)c(O)c1O`, the MIC is 128 µg/mL (≈ 507 µM) in the assay with Staphylococcus aureus [1], 128 µg/mL (≈ 507 µM) in the assay with Staphylococcus aureus [3], 128 µg/mL (≈ 507 µM) with Staphylococcus aureus [4] and 64 µg/mL (≈ 254 µM) with Staphylococcus aureus [5]. The result (in the assay on Enterococcus faecalis [2]; in the assay on PC-3; with Pyricularia oryzae; with HepG2; in assay [6]) was inactive. The zone of inhibition at 40 µg/disc in the assay on Enterococcus faecalis [7] was found to be 5.6 mm.
Turning to `COCC1=CC[C@]2([C@H]3[C@H](C)COC(=O)[C@H]3O[C@@]2(C)OC)[C@H](O)C1=O`, the MIC came out at 128 µg/mL (≈ 376 µM) with Staphylococcus aureus [1], 256 µg/mL (≈ 752 µM) against Staphylococcus aureus [3], 256 µg/mL (≈ 752 µM) against Staphylococcus aureus [4] and 128 µg/mL (≈ 376 µM) in the assay with Staphylococcus aureus [5]. The result (in the assay on Enterococcus faecalis [2]; in the assay with PC-3; in the assay on Pyricularia oryzae; in the assay with HepG2; in [6]) was inactive. Moreover, in the assay on Enterococcus faecalis [7], the zone of inhibition at 40 µg/disc came out at 5.5 mm.
Turning to `COCC1=CC[C@]2([C@H]3[C@H](C)COC(=O)[C@H]3O[C@@]2(C)O)[C@H](O)C1=O`, the MIC against Staphylococcus aureus [1] came to 128 µg/mL (≈ 392 µM); in the assay with Staphylococcus aureus [3], 64 µg/mL (≈ 196 µM); in the assay with Staphylococcus aureus [4], 128 µg/mL (≈ 392 µM); in the assay on Staphylococcus aureus [5] it was 64 µg/mL (≈ 196 µM). Moreover, the outcome (in the assay on Enterococcus faecalis [2]; with PC-3; with Pyricularia oryzae; in the assay on HepG2; in assay [6]) was inactive.
Regarding `CC1C(=O)[C@@H](O)[C@@]23C[C@H]1O[C@]2(O)O[C@@H]1C(=O)OC[C@@H](C)[C@@H]13` (some centres undefined), the MIC against Staphylococcus aureus [1] worked out at 64 µg/mL (≈ 215 µM); with Staphylococcus aureus [3], 128 µg/mL (≈ 429 µM); in the assay on Staphylococcus aureus [4], 64 µg/mL (≈ 215 µM); against Staphylococcus aureus [5] it was 64 µg/mL (≈ 215 µM). Moreover, the result (in the assay on Enterococcus faecalis [2]; in the assay with PC-3; in the assay with Pyricularia oryzae; with HepG2; in assay [6]) was inactive.
For `C[C@@H]1COC(=O)[C@H]2O[C@@](C)(O)[C@@]3(CC=C(CO)C(=O)[C@H]3O)[C@@H]12`, the MIC was found to be 64 µg/mL (≈ 205 µM) in the assay on Staphylococcus aureus [1], 128 µg/mL (≈ 410 µM) with Staphylococcus aureus [3], 128 µg/mL (≈ 410 µM) with Staphylococcus aureus [4] and 64 µg/mL (≈ 205 µM) with Staphylococcus aureus [5]. The outcome (in the assay on Enterococcus faecalis [2]; in the assay on PC-3; in the assay with Pyricularia oryzae; in the assay on HepG2; in assay [6]) was inactive.
Take `CC(=O)O[C@@H]1[C@@H](OC(C)=O)C(C)=CC[C@]12[C@H]1[C@H](C)COC(=O)[C@H]1O[C@@]2(C)O`: the MIC in the assay on Staphylococcus aureus [1] and in the assay with Staphylococcus aureus [3] was 64 µg/mL (≈ 167 µM) throughout. In addition, the outcome (in the assay with Enterococcus faecalis [2]; with PC-3; with Pyricularia oryzae; in the assay on HepG2; in [6]) was inactive. For the same molecule, the zone of inhibition at 40 µg/disc in the assay with Enterococcus faecalis [7] is 5.5 mm.
